Experimental data reported in ChEMBL document CHEMBL1143122, “Novel analogs of D-e-MAPP and B13. Part 1: synthesis and evaluation as potential anticancer agents” (Bioorg Med Chem, 2008).

Experiments:
OVCAR-8 = test: Antiproliferative activity against human OVCAR8 cells after 48 hrs; format: functional; conditions: OVCAR-8, 48 h
In short: (§1)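 NCI 60-cell screen. Cells were grown in RPMI 1640 with 5% FBS and 2 mM L-glutamine, then plated at 5,000–40,000 cells/well according to doubling time and preincubated for 24 h at 37 °C in 5% CO2. Compounds were dissolved in DMSO at 400× the top final concentration and tested at five 10-fold dilutions from 10−4 to 10−8 M for 48 h. Growth was read spectrophotometrically; GI50 is 50% net protein reduction.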

HOP-92 = test: Antiproliferative activity against human HOP92 cells after 48 hrs; format: functional; conditions: HOP-92, 48 h; in short: as §1
[1] = Antiproliferative activity against human HL60(TB) cells after 48 hrs; format: functional, HL-60(TB); conditions: HL-60, 48 h
In short: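 NCI 60-line panel screen: cells grown in RPMI 1640 with 5% fetal bovine serum and 2 mM L-glutamine, plated at 5,000–40,000 cells/well by doubling time, and preincubated 24 h at 37 °C in 5% CO2. Drugs were solubilised in DMSO at 400-fold the final maximum and tested at five 10-fold dilutions from 10−4 to 10−8 M for 48 h. Net protein was read spectrophotometrically, and the concentration giving 50% reduction was reported as log10 GI50.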

BT-549 = test: Antiproliferative activity against human BT549 cells after 48 hrs; format: functional; conditions: BT-549, 48 h; in short: as §1
SNB-75 = test: Antiproliferative activity against human SNB75 cells after 48 hrs; format: functional; conditions: SNB-75, 48 h; in short: as §1
NCI-H460 = test: Antiproliferative activity against human NCI-H460 cells after 48 hrs; format: functional; conditions: NCI-H460, 48 h; in short: as §1
SF-268 = test: Antiproliferative activity against human SF268 cells after 48 hrs; format: functional; conditions: SF-268, 48 h; in short: as §1
SK-MEL-28 = test: Antiproliferative activity against human SKMEL28 cells after 48 hrs; format: functional; conditions: SK-MEL-28, 48 h; in short: as §1
Malme-3M = test: Antiproliferative activity against human MALME3M cells after 48 hrs; format: functional; in short: as §1
[2] = Antiproliferative activity against human NCI-ADR-RES cells after 48 hrs; format: functional; in short: as §1
COLO 205 = test: Antiproliferative activity against human COLO205 cells after 48 hrs; format: functional; conditions: COLO 205, 48 h; in short: as §1
Hs-578T = test: Antiproliferative activity against human HS578T cells after 48 hrs; format: functional; in short: as §1
OVCAR-5 = test: Antiproliferative activity against human OVCAR5 cells after 48 hrs; format: functional; conditions: OVCAR-5, 48 h; in short: as §1
OVCAR-4 = test: Antiproliferative activity against human OVCAR4 cells after 48 hrs; format: functional; conditions: OVCAR-4, 48 h; in short: as §1
U-251 = test: Antiproliferative activity against human U251 cells after 48 hrs; format: functional; conditions: U-251, 48 h
In short: (§2)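 NCI 60-cell-line screen. Lines grown in RPMI 1640 with 5% fetal bovine serum and 2 mM L-glutamine, plated at 5,000–40,000 cells/well according to doubling time, left 24 h at 37 °C in 5% CO2. Drug stocks in DMSO at 400-fold the top final concentration. Five 10-fold dilutions, 10−4 to 10−8 M, incubated 48 h. Growth read spectrophotometrically as net protein; GI50 taken as 50% reduction.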

786-0 = test: Antiproliferative activity against human 786-0 cells after 48 hrs; format: functional; conditions: 786-0, 48 h; in short: as §1
MOLT-4 = test: Antiproliferative activity against human MOLT4 cells after 48 hrs; format: functional; conditions: MOLT-4, 48 h; in short: as §1
SF-539 = test: Antiproliferative activity against human SF539 cells after 48 hrs; format: functional; conditions: SF-539, 48 h; in short: as §1
SK-MEL-5 = test: Antiproliferative activity against human SKMEL5 cells after 48 hrs; format: functional; conditions: SK-MEL-5, 48 h; in short: as §1
IGROV-1 = test: Antiproliferative activity against human IGROV1 cells after 48 hrs; format: functional; conditions: IGROV-1, 48 h; in short: as §1
MCF7 = test: Drug level in human MCF7 cells at 10 uM per 10^6 cells after 0.5 hrs; format: ADME, cell-based; conditions: mcf7, 0.5 h
In short: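 MCF7 cells kept in RPMI 1640 with 10% fetal calf serum at 37 °C, 5% CO2, then treated with 10 μM analog. Intracellular analog measured over time by HPLC-MS in positive-ion MRM mode. Quantified against calibration curves made by spiking an artificial matrix with standards plus internal standard, using analyte/IS peak-area ratios and linear regression. Reported as pmol per 1×10^6 cells.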

K562 = test: Antiproliferative activity against human K562 cells after 48 hrs; format: functional; conditions: K562, 48 h; in short: as §1
ACHN = test: Antiproliferative activity against human ACHN cells after 48 hrs; format: functional; in short: as §1
[3] = Antiproliferative activity against human […] cells after 48 hrs; format: functional; in short: as §1
NCI-H23 = test: Antiproliferative activity against human NCI-H23 cells after 48 hrs; format: functional; conditions: NCI-H23, 48 h; in short: as §1
MDA-MB-231 = test: Antiproliferative activity against human MDA-MB-231 cells after 48 hrs; format: functional; conditions: MDA-MB-231, 48 h; in short: as §1
UO-31 = test: Antiproliferative activity against human UO31 cells after 48 hrs; format: functional; conditions: UO-31, 48 h; in short: as §2
[4] = read-out: Log LC50 (the source's name) (converted)

C[C@@H](NC(=O)CCCCCCCCCCCCCCC[n+]1ccccc1)[C@@H](O)c1ccccc1.[Br-]
GI50 (OVCAR-8): 2.75 µM | CC50 (OVCAR-8; [4]): > 100 µM | TGI (OVCAR-8; read-out: Log TGI (converted)): 13.5 µM | GI50 (HOP-92): 0.0407 µM | LC50 (HOP-92): 5.75 µM | TGI (HOP-92; read-out: Log TGI (converted)): 0.912 µM | GI50 [1]: 1.12 µM | LC50 [1]: > 100 µM | TGI ([1]; read-out: Log TGI (converted)): 3.72 µM | GI50 (BT-549): 0.0692 µM | LC50 (BT-549): 3.39 µM | TGI (BT-549; read-out: Log TGI (converted)): 1.07 µM | GI50 (SNB-75): 2.95 µM | CC50 (SNB-75; [4]): 9.77 µM | TGI (SNB-75; read-out: Log TGI (converted)): 5.37 µM | GI50 (NCI-H460): 2.95 µM | CC50 (NCI-H460; [4]): > 100 µM | TGI (NCI-H460; read-out: Log TGI (converted)): 11.5 µM | GI50 (SF-268): 1.66 µM | LC50 (SF-268): 6.03 µM | TGI (SF-268; read-out: Log TGI (converted)): 3.16 µM | GI50 (SK-MEL-28): 1.7 µM | LC50 (SK-MEL-28): 5.75 µM | TGI (SK-MEL-28; read-out: Log TGI (converted)): 3.16 µM | GI50 (Malme-3M): 1.66 µM | LC50 (Malme-3M): 5.75 µM | TGI (Malme-3M; read-out: Log TGI (converted)): 3.09 µM | GI50 [2]: 19.5 µM | LC50 [2]: 85.1 µM | TGI ([2]; read-out: Log TGI (converted)): 40.7 µM | GI50 (COLO 205): 1.38 µM | TGI (COLO 205; read-out: Log TGI (converted)): 3.02 µM | GI50 (Hs-578T): 1.78 µM | LC50 (Hs-578T): 9.12 µM | TGI (Hs-578T; read-out: Log TGI (converted)): 4.07 µM | GI50 (OVCAR-5): 5.25 µM | CC50 (OVCAR-5; [4]): 50.1 µM | TGI (OVCAR-5; read-out: Log TGI (converted)): 18.2 µM | GI50 (OVCAR-4): 1.7 µM | LC50 (OVCAR-4): > 100 µM | TGI (OVCAR-4; read-out: Log TGI (converted)): 5.37 µM | GI50 (U-251): 1.41 µM | CC50 (U-251; [4]): 5.25 µM | TGI (U-251; read-out: Log TGI (converted)): 2.75 µM | GI50 (786-0): 2.63 µM | CC50 (786-0; [4]): 34.7 µM | TGI (786-0; read-out: Log TGI (converted)): 8.51 µM | GI50 (MOLT-4): 2.51 µM | LC50 (MOLT-4): 100 µM | TGI (MOLT-4; read-out: Log TGI (converted)): 6.46 µM | GI50 (SF-539): 2.04 µM | LC50 (SF-539): > 100 µM | TGI (SF-539; read-out: Log TGI (converted)): 5.5 µM | GI50 (SK-MEL-5): 1.58 µM | CC50 (SK-MEL-5; [4]): 5.5 µM | TGI (SK-MEL-5; read-out: Log TGI (converted)): 2.95 µM | GI50 (IGROV-1): 1.62 µM | TGI (IGROV-1; read-out: Log TGI (converted)): 3.31 µM | Drug uptake (MCF7): 800 pmol | GI50 (K562): 0.832 µM | LC50 (K562): > 100 µM | TGI (K562; read-out: Log TGI (converted)): 3.98 µM | GI50 (ACHN): 17 µM | CC50 (ACHN; [4]): 64.6 µM | TGI (ACHN; read-out: Log TGI (converted)): 33.1 µM | GI50 [3]: 2.57 µM | LC50 [3]: > 100 µM | TGI ([3]; read-out: Log TGI (converted)): 8.71 µM | GI50 (NCI-H23): 2.95 µM | CC50 (NCI-H23; [4]): 56.2 µM | TGI (NCI-H23; read-out: Log TGI (converted)): 11.7 µM | GI50 (MDA-MB-231): 1.74 µM | LC50 (50% lethal concentration) (MDA-MB-231): 7.59 µM | TGI (MDA-MB-231; read-out: Log TGI (converted)): 3.63 µM | GI50 (UO-31): 19.1 µM | LC50 (UO-31): 93.3 µM | TGI (UO-31; read-out: Log TGI (converted)): 41.7 µM
